Results published in ChEMBL document CHEMBL1126626, “Synthesis and pharmacological evaluation of (nitrooxy)alkyl apovincaminates” (1993).

Experiments:
[1] = test system: Canis familiaris; assay: Effect on femoral blood flow (FBF) was studied, after intra arterial administration in anesthetized dogs relative to vinpocetine; type: functional, Canis lupus familiaris
In short: (§1)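 Compounds were given intraarterially to anesthetized dogs. Dose-response curves were built from peak response values. Potency was expressed as a ratio to vinpocetine, set at 1.0.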

[2] = test system: Canis familiaris; assay: Effect on vertebral blood flow (VBF) was studied, after intra arterial administration in anesthetized dogs relative to vinpocetine; type: functional, Canis lupus familiaris; in short: as §1

CC[C@@]12C=C(C(=O)OCCO[N+](=O)[O-])n3c4c(c5ccc(Br)cc53)CCN(CCC1)[C@H]42
Potency ratio [1]: 0.36
Potency ratio [2]: 0.58

CC[C@@]12C=C(C(=O)OCCCCCCCCCCO[N+](=O)[O-])n3c4c(c5ccccc53)CCN(CCC1)[C@H]42
Potency ratio [1]: 0.16
Potency ratio [2]: 0.48

CC[C@@]12C=C(C(=O)OCCCCCCO[N+](=O)[O-])n3c4c(c5ccccc53)CCN(CCC1)[C@H]42
Potency ratio [1]: 0.84
Potency ratio [2]: 0.99

CC[C@@]12C=C(C(=O)OCCCCCO[N+](=O)[O-])n3c4c(c5ccccc53)CCN(CCC1)[C@H]42
Potency ratio [1]: 1.07
Potency ratio [2]: 1.09

CC[C@@]12C=C(C(=O)OCCCO[N+](=O)[O-])n3c4c(c5ccccc53)CCN(CCC1)[C@H]42
Potency ratio [1]: 1.91
Potency ratio [2]: 1.85

CC[C@@]12C=C(C(=O)OCCCCCCCCCCCO[N+](=O)[O-])n3c4c(c5ccccc53)CCN(CCC1)[C@H]42
Potency ratio [1]: 0.38
Potency ratio [2]: 0.33

CC[C@@]12C=C(C(=O)OCCCCCCCCCO[N+](=O)[O-])n3c4c(c5ccccc53)CCN(CCC1)[C@H]42
Potency ratio [1]: 0.15
Potency ratio [2]: 0.33

CC[C@@]12C=C(C(=O)OCCO[N+](=O)[O-])n3c4c(c5ccccc53)CCN(CCC1)[C@H]42
Potency ratio [1]: 4.72
Potency ratio [2]: 3.83

CC[C@@]12C=C(C(=O)OCCCCCCCO[N+](=O)[O-])n3c4c(c5ccccc53)CCN(CCC1)[C@H]42
Potency ratio [1]: 0.67
Potency ratio [2]: 0.82

CC[C@@]12C=C(C(=O)OCCCCO[N+](=O)[O-])n3c4c(c5ccccc53)CCN(CCC1)[C@H]42
Potency ratio [1]: 1.63
Potency ratio [2]: 1.25

CC[C@@]12C=C(C(=O)OCCCCCCCCO[N+](=O)[O-])n3c4c(c5ccccc53)CCN(CCC1)[C@H]42
Potency ratio [1]: 0.34
Potency ratio [2]: 0.35

CC[C@]12CCCN3CCc4c(n(c5cc(Br)ccc45)[C@@](O)(C(=O)OC)C1)[C@@H]32 [BROVINCAMINE]
Potency ratio [1]: 0.28
Potency ratio [2]: 0.17

CCOC(=O)C1=C[C@]2(CC)CCCN3CCc4c(n1c1ccccc41)[C@@H]32 [VINPOCETINE]
Potency ratio [1]: 1
Potency ratio [2]: 1
